Assay results published in ChEMBL document CHEMBL1926503, “Efficient one-pot preparation of novel fused chromeno[2,3-d]pyrimidine and pyrano[2,3-d]pyrimidine derivatives” (2012).

Legend:
Assay type in all cases: functional
Staphylococcus aureus = assay: Antibacterial activity against Staphylococcus aureus at 1 to 10 mg/mL after 24 hrs by agar well diffusion method
Procedure, shortened: (§1)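 Agar well diffusion. Bacterial pellets from a 24 h culture (about 10⁴–10⁶ CFU/ml) were spread on nutrient agar (tryptone 1%, yeast extract 0.5%, NaCl 0.5%, agar 1%, pH 7.0). Wells received DMSO solutions at 10 mg/mL, with DMSO as control and tetracycline as reference. Plates ran 24 h at 37 °C. Each zone was measured three times by caliper and averaged; three runs per culture.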

Aspergillus flavus [1] = assay: Antifungal activity against Aspergillus flavus at 1 to 10 mg/mL after 3 to 4 days by agar well diffusion method
Procedure, shortened: (§2)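 Fungi were grown on Sabouraud dextrose agar (glucose–peptone–agar 40:10:15) after single-spore purification. Wells (4 mm × 2 mm) were cut and their bottoms sealed with 0.8% soft agar, then loaded with DMSO solutions at 10 mg/mL. DMSO served as control and amphotericin B as reference. Plates incubated at 30 °C for 3–4 days. Inhibition zone diameter was measured three times by caliper and averaged.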

Candida albicans [2] = assay: Antifungal activity against Candida albicans after 3 to 4 days by agar well diffusion method
Procedure, shortened: (§3)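 Agar well diffusion on Sabouraud dextrose agar (glucose–peptone–agar 40:10:15), with cultures purified by single-spore isolation. Wells (4 mm × 2 mm) were sealed at the bottom with 0.8% soft agar and loaded with DMSO solutions. DMSO served as control and amphotericin B as reference. Incubation was 30 °C for 3–4 days; each zone was measured three times by caliper and averaged.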

Candida albicans [3] = assay: Antifungal activity against Candida albicans at 1 to 10 mg/mL after 3 to 4 days by agar well diffusion method; procedure, shortened: as §2
Aspergillus flavus [4] = assay: Antifungal activity against Aspergillus flavus after 3 to 4 days by agar well diffusion method; procedure, shortened: as §3
Pseudomonas aeruginosa = assay: Antibacterial activity against Pseudomonas aeruginosa at 1 to 10 mg/mL after 24 hrs by agar well diffusion method; procedure, shortened: as §1

SMILES | diameter of the inhibition zone (DIZ) (Staphylococcus aureus) [mm] | diameter of the inhibition zone (DIZ) (Aspergillus flavus [1]) [mm] | MIC (Candida albicans [2]) [µg/mL] | diameter of the inhibition zone (DIZ) (Candida albicans [3]) [mm] | MIC (Aspergillus flavus [4]) [µg/mL] | diameter of the inhibition zone (DIZ) (Pseudomonas aeruginosa) [mm]
O=c1[nH]c(=S)nc2oc3cc(O)ccc3cc1-2 | 15 | 0 | < 50 | 0 | < 50 | 14
COc1cc(C2C(C#N)=C(N)Oc3[nH]c(=S)[nH]c(=O)c32)cc(OC)c1OC (centres undefined) | 13 | 0 | < 50 | 10 | < 50 | 13
CCOC(=O)C1=C(N)Oc2[nH]c(=S)[nH]c(=O)c2C1c1ccc(Cl)cc1 (centres undefined) | 16 | 0 | < 50 | 13 | < 50 | 19
CCOC(=O)C1=C(N)Sc2[nH]c(=S)[nH]c(=S)c2C1c1ccc(Cl)cc1 (centres undefined) | 16 | 14 | < 50 | 14 | < 50 | 18
CCOC=C1C(=O)NC(=S)NC1=O | 13 | 0 | – | 12 | – | 13
NNC=C1C(=O)NC(=S)NC1=O | 18 | 36 | – | 0 | – | 18
COc1cc(C2c3c(nc(N)c(C#N)c3N)Oc3[nH]c(=S)[nH]c(=O)c32)cc(OC)c1OC (centres undefined) | 13 | 0 | < 50 | 10 | < 50 | 12
COc1cc(C2C(C#N)=C(NS(=O)(=O)c3ccccc3)Oc3[nH]c(=S)[nH]c(=O)c32)cc(OC)c1OC (centres undefined) | 14 | 0 | < 50 | 12 | < 50 | 13
COc1cc(C2c3c(nc[nH]c3=O)Oc3[nH]c(=S)[nH]c(=O)c32)cc(OC)c1OC (centres undefined) | 15 | 0 | < 50 | 11 | < 50 | 13
C[C@@H]1[C@H](O)[C@@H](C)/C=C/C=C/C=C/C=C/C=C/C=C/C=C/[C@H](O[C@@H]2O[C@H](C)[C@@H](O)[C@H](N)[C@@H]2O)C[C@@H]2O[C@](O)(C[C@@H](O)C[C@@H](O)[C@H](O)CC[C@@H](O)C[C@@H](O)CC(=O)O[C@H]1C)C[C@H](O)[C@H]2C(=O)O [AMPHOTERICIN B] | – | 16 | – | 19 | – | –
CN(C)[C@@H]1C(O)=C(C(N)=O)C(=O)[C@@]2(O)C(O)=C3C(=O)c4c(O)cccc4[C@@](C)(O)[C@H]3C[C@@H]12 [TETRACYCLINE] | 26 | – | – | – | – | 28
